Values after ≈ are worked out from the molar mass of the structure shown. Active and inactive are the calls of the source. No cut-off for these calls is given here.
What was measured:
HCT-116 [1] = assay: Cytotoxicity against human HCT116 cells assessed as cell viability after 48 hrs by SRB assay; format: cell-based; settings: hct-116, 48 h
How it was run: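 Cell viability of HCT116 by sulforhodamine B assay under the hypoxic reporter-assay conditions; mean of three experiments.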

[2] = target: T1, Hypoxia-inducible factor 1-alpha (Homo sapiens, UniProt Q16665); assay: Inhibition of HIF1alpha in human HCT116 cells under hypoxic condition after 16 hrs by dual luciferase reporter gene assay; format: cell-based; settings: hct-116
How it was run: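 HRE-luciferase reporter in HCT116 cells under hypoxia (1% O2, 94% N2, 5% CO2); luciferase read-out. IC50 from the mean of three experiments; LW6 positive control.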
Target sequence in this assay (Q16665 whole entry): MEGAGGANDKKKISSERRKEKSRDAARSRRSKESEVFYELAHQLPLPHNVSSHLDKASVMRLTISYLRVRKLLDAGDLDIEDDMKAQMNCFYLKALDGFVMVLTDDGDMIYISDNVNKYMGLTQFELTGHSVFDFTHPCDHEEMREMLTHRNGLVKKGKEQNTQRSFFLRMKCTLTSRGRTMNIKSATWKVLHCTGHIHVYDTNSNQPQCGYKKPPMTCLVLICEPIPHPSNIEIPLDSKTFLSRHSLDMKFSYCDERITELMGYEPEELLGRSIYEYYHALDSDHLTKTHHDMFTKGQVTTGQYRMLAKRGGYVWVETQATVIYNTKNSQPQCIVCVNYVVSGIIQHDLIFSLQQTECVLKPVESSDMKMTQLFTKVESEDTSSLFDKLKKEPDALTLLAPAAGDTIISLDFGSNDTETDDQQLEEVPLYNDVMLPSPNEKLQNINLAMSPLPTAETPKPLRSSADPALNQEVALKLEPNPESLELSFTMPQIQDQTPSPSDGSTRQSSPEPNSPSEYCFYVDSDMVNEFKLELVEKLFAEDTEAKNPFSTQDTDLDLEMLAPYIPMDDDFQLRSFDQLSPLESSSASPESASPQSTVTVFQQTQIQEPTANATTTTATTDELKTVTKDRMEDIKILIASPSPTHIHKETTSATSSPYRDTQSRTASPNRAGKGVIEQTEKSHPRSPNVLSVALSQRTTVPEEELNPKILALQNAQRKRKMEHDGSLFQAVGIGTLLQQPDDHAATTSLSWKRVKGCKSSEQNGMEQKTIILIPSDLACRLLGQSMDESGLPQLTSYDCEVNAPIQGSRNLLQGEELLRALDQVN

[3] = Kinetic solubility of the compound in water at pH 7.4 by nephlometry; format: physicochemical; settings: read-out: Kinetic_solubility
How it was run: (§1)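 Kinetic aqueous solubility determined by nephelometry at pH 2, 7.4 and 9; values are the mean of three experiments.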

[4] = Kinetic solubility of the compound in water at pH 9 by nephlometry; format: physicochemical; settings: read-out: Kinetic_solubility; how it was run: as §1
[5] = Kinetic solubility of the compound in water at pH 2 by nephlometry; format: physicochemical; settings: read-out: Kinetic_solubility; how it was run: as §1
[6] = target: T1, Hypoxia-inducible factor 1-alpha; assay: Inhibition of HIF1alpha in human HCT116 cells under hypoxic condition assessed as decrease in MMP9 mRNA expression by RT-PCR analysis; format: cell-based; settings: HCT-116
How it was run: (§2)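 HCT116 cells were treated under hypoxia (1% O2, 94% N2, 5% CO2), and the 2 μM test level was named. mRNA of HIF-1α and its targets (VEGF, EPO, MMP-9) was measured by RT-PCR.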
Target sequence in this assay (Q16665 whole entry, looked up): as the sequence (Q16665 whole entry) above

[7] = target: T1, Hypoxia-inducible factor 1-alpha; assay: Inhibition of HIF1alpha in human HCT116 cells under hypoxic condition assessed as decrease in EPO mRNA expression by RT-PCR analysis; format: cell-based; settings: HCT-116; how it was run: as §2
Target sequence in this assay (Q16665 whole entry, looked up): as the sequence (Q16665 whole entry) above

[8] = target: T1, Hypoxia-inducible factor 1-alpha; assay: Inhibition of HIF1alpha in human HCT116 cells under hypoxic condition assessed as decrease in VEGF mRNA expression by RT-PCR analysis; format: cell-based; settings: HCT-116; how it was run: as §2
Target sequence in this assay (Q16665 whole entry, looked up): as the sequence (Q16665 whole entry) above

[9] = target: T1, Hypoxia-inducible factor 1-alpha; assay: Inhibition of HIF1alpha in human HCT116 cells under normoxic condition assessed as increase in VHL expression at 2 to 5 uM by dual luciferase reporter gene assay; format: cell-based; settings: HCT-116
Target sequence in this assay (Q16665 whole entry, looked up): as the sequence (Q16665 whole entry) above

[10] = target: T1, Hypoxia-inducible factor 1-alpha; assay: Inhibition of HIF1alpha in human HCT116 cells under hypoxic condition assessed as increase in VHL expression at 2 to 5 uM by dual luciferase reporter gene assay; format: cell-based; settings: HCT-116
How it was run: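 HCT116 cells were exposed to 0, 2 or 5 μM compound under hypoxia (1% O2, 94% N2, 5% CO2). They were lysed in RIPA buffer, and total lysates were examined for VHL expression.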
Target sequence in this assay (Q16665 whole entry, looked up): as the sequence (Q16665 whole entry) above

[11] = target: T1, Hypoxia-inducible factor 1-alpha; assay: Inhibition of HIF1alpha in human HCT116 cells under hypoxic condition at 5 uM after 12 hrs by dual luciferase reporter gene assay in absence of dipyridol; format: cell-based; settings: HCT-116
How it was run: (§3)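 HCT116 cells were cotransfected with pGL3-HRE-luciferase and pRL-SV40 and incubated 24 h. They were then held under hypoxia 4 h and treated with 5 μM compound for 12 h under hypoxia, with 200 μM dipyridol added where stated. Firefly luciferase was read against Renilla.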
Target sequence in this assay (Q16665 whole entry, looked up): as the sequence (Q16665 whole entry) above

[12] = target: T1, Hypoxia-inducible factor 1-alpha; assay: Inhibition of HIF1alpha in human HCT116 cells under hypoxic condition at 5 uM after 12 hrs by dual luciferase reporter gene assay in presence of dipyridol; format: cell-based; settings: HCT-116; how it was run: as §3
PC-3 = assay: Inhibition of HIF1alpha expression in human PC3 cells under hypoxic condition assessed as decrease in protein accumulation by Western blot analysis; format: functional, cell-based
How it was run: (§4)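 Cells held under hypoxia (1% O2, 94% N2, 5% CO2) with compound at various concentrations; HIF-1α protein in lysates detected by Western blot. LW6 as control; HIF-1β also probed.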

HeLa = assay: Inhibition of HIF1alpha expression in human HeLa cells under hypoxic condition assessed as decrease in protein accumulation by Western blot analysis; format: functional, cell-based; how it was run: as §4
A549 = assay: Inhibition of HIF1alpha expression in human A549 cells under hypoxic condition assessed as decrease in protein accumulation by Western blot analysis; format: functional, cell-based; how it was run: as §4
LoVo = assay: Inhibition of HIF1alpha expression in human LoVo cells under hypoxic condition assessed as decrease in protein accumulation by Western blot analysis; format: functional, cell-based; how it was run: as §4
HCT-116 [13] = assay: Inhibition of HIF1beta expression in human HCT116 cells under hypoxic condition assessed as protein accumulation at 0.05 to 30 uM by Western blot analysis; format: functional, cell-based
How it was run: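 HCT116 cells under hypoxia treated with compound at various concentrations; HIF-1β protein level in lysates assessed by Western blot alongside HIF-1α.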

HCT-116 [14] = assay: Inhibition of HIF1alpha expression in human HCT116 cells under hypoxic condition assessed as decrease in protein accumulation by Western blot analysis; format: functional, cell-based; how it was run: as §4
HCT-116 [15] = assay: Antimigratory activity against human HCT116 cells assessed as inhibition of cell migration after 24 hrs by wound healing assay; format: functional, cell-based
How it was run: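 Scratch-wound migration of HCT116 cells formed with culture inserts; cells treated with compound or SU11248 and wound closure observed over 24 h.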

HUVEC [16] = assay: Cytotoxicity against HUVECs assessed as growth inhibition at 1 to 5 uM after 48 hrs by SRB assay; format: cell-based; settings: human
How it was run: (§5)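 HUVEC growth inhibition measured by sulforhodamine B assay, run in parallel with the Matrigel tube-formation incubation (compound or SU11248).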

HUVEC [17] = assay: Antiangiogenic activity in HUVECs under hypoxic condition assessed as inhibition of tube formation at 2 to 5 uM after 18 hrs; format: functional, cell-based; settings: Homo sapiens
How it was run: (§6)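 HUVECs seeded on wells coated with ice-cold Matrigel, incubated with compound under 1% O2 for 18 h. Tubule branches photographed; SU11248 as VEGFR-inhibitor positive control.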

HCT-116 [18] = assay: Downregulation of HIF1alpha mRNA expression in human HCT116 cells under hypoxic condition at 2 to 10 uM by RT-PCR analysis; format: functional, cell-based
How it was run: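 mRNA of HIF-1α and target genes measured by RT-PCR in compound-treated cells.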

[19] = target: T1, Hypoxia-inducible factor 1-alpha; assay: Inhibition of HIF1alpha in human HCT116 cells under hypoxic condition at 0.4 uM after 12 hrs by dual luciferase reporter gene assay in absence of dipyridol; format: cell-based; settings: HCT-116
How it was run: (§7)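 Cells cotransfected with pGL3-HRE-luciferase and pRL-SV40, incubated 24 h, then 4 h hypoxia. Then treated with compound (17-AAG 0.4 μM; test 5 μM) with or without 200 μM dipyridol for 12 h under hypoxia. Firefly luciferase normalised to Renilla.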

[20] = target: T1, Hypoxia-inducible factor 1-alpha; assay: Inhibition of HIF1alpha in human HCT116 cells under hypoxic condition at 0.4 uM after 12 hrs by dual luciferase reporter gene assay in presence of dipyridol; format: cell-based; settings: HCT-116; how it was run: as §7
HUVEC [21] = assay: Cytotoxicity against HUVECs assessed as growth inhibition at 0.5 to 2 uM after 48 hrs by SRB assay; format: cell-based; settings: human; how it was run: as §5
HUVEC [22] = assay: Antiangiogenic activity in HUVECs under hypoxic condition assessed as inhibition of tube formation at 2 uM after 18 hrs; format: functional, cell-based; settings: Homo sapiens; how it was run: as §6

Row | SMILES | Activity (HCT-116 [1]) | IC50 [2] | other results
1 | COC(=O)c1cccc(NC(=O)CCOc2ccc(C34CC5CC(CC(C5)C3)C4)cc2)c1 | > 20 µM | 2540 nM | –
2 | O=C(/C=C/Oc1ccc(C23CC4CC(CC(C4)C2)C3)cc1)Nc1cccc(C(=O)O)c1 | > 20 µM | > 20000 nM | –
3 | CN(C)CCOC(=O)c1cccc(NC(=O)/C=C/Oc2ccc(C34CC5CC(CC(C5)C3)C4)cc2)c1 | > 20 µM | 2620 nM | –
4 | O=C(/C=C/Oc1ccc(C23CC4CC(CC(C4)C2)C3)cc1)Nc1cccc(C(=O)NCCc2ccncc2)c1 | > 20 µM | 1340 nM | –
5 | COC(=O)c1cccc(NC(=O)/C=C/Oc2ccc(C(C)(C)C)cc2)c1 | > 20 µM | 6030 nM | –
6 | COC(=O)c1cc(NC(=O)/C=C/Oc2ccc(C34CC5CC(CC(C5)C3)C4)cc2)ccc1O | > 20 µM | > 20000 nM | –
7 | NC(=O)c1cccc(NC(=O)/C=C/Oc2ccc(C34CC5CC(CC(C5)C3)C4)cc2)c1 | > 20 µM | > 20000 nM | –
8 | COC(=O)c1cccc(NC(=O)/C=C/Oc2ccc(C34CC5CC(CC(C5)C3)C4)cc2C)c1 | > 20 µM | 4120 nM | –
9 | COC(=O)c1cccc(NC(=O)COc2ccc(C34CC5CC(CC(C5)C3)C4)cc2)c1 | > 20 µM | 5030 nM | –
10 | CC(C)NC(=O)c1cccc(NC(=O)/C=C/Oc2ccc(C34CC5CC(CC(C5)C3)C4)cc2)c1 | > 20 µM | > 20000 nM | –
11 | COC(=O)c1cccc(NC(=O)CCCOc2ccc(C34CC5CC(CC(C5)C3)C4)cc2)c1 | > 20 µM | 15800 nM | –
12 | COC(=O)c1cccc(NC(=O)/C=C/Oc2ccc(C34CC5CC(CC(C5)C3)C4)cc2)c1 | > 20 µM | – | solubility kinetic [3]: 6.56 µM (≈ 2.83 µg/mL); solubility kinetic [4]: 12.2 µM (≈ 5.27 µg/mL); solubility kinetic [5]: 4.25 µM (≈ 1.83 µg/mL)
13 | COC(=O)c1ccc(NC(=O)/C=C/Oc2ccc(C34CC5CC(CC(C5)C3)C4)cc2)cc1 | > 20 µM | 2170 nM | –
14 | O=C(/C=C/Oc1ccc(C23CC4CC(CC(C4)C2)C3)cc1)Nc1cccc(C(=O)OCCN2CCOCC2)c1 | > 20 µM | 120 nM | inhibition [6]: Dose-dependent effect; inhibition [7]: Dose-dependent effect; inhibition [8]: Dose-dependent effect; inhibition [9]: Active; inhibition [10]: Active; inhibition [11]: Active; inhibition [12]: inactive; inhibition (PC-3): Dose-dependent effect; inhibition (HeLa): Dose-dependent effect; inhibition (A549): Dose-dependent effect; inhibition (LoVo): Dose-dependent effect; inhibition (HCT-116 [13]): inactive; inhibition (HCT-116 [14]): Dose-dependent effect; solubility kinetic [3]: 113 µM (≈ 60 µg/mL); solubility kinetic [4]: 61.3 µM (≈ 32.5 µg/mL); solubility kinetic [5]: 45.1 µM (≈ 23.9 µg/mL); inhibition (HCT-116 [15]): Active; Activity (HUVEC [16]): Non-toxic; inhibition (HUVEC [17]): Active; Activity (HCT-116 [18]): inactive
15 | COC(=O)c1cccc(NC(=O)/C=C/Oc2ccc(C(C)(C)CC(C)(C)C)cc2)c1 | > 20 µM | 1040 nM | –
16 | C=CCNC1=C2C[C@@H](C)C[C@H](OC)[C@H](O)[C@@H](C)/C=C(\C)[C@H](OC(N)=O)[C@@H](OC)/C=C\C=C(/C)C(=O)NC(=CC1=O)C2=O | – | – | inhibition [19]: Active; inhibition [20]: Active
17 | O=C(/C=C/Oc1ccc(C23CC4CC(CC(C4)C2)C3)cc1)Nc1cccc(C(=O)OCCN2CCCC2)c1 | > 20 µM | 1350 nM | –
18 | CS(=O)(=O)c1cccc(NC(=O)/C=C/Oc2ccc(C34CC5CC(CC(C5)C3)C4)cc2)c1 | > 20 µM | 1180 nM | –
19 | CCN(CC)CCNC(=O)c1c(C)[nH]c(/C=C2\C(=O)Nc3ccc(F)cc32)c1C [SUNITINIB] | – | – | inhibition (HCT-116 [15]): Active; Activity (HUVEC [21]): Non-toxic; inhibition (HUVEC [22]): Active
20 | O=C(/C=C/Oc1ccc(C23CC4CC(CC(C4)C2)C3)cc1)Nc1cccc(C(=O)NCCN2CCOCC2)c1 | > 20 µM | 1070 nM | –
21 | COC(=O)c1ccc(O)c(NC(=O)COc2ccc(C34CC5CC(CC(C5)C3)C4)cc2)c1 | > 20 µM | 2440 nM | solubility kinetic [3]: 6.85 µM (≈ 2.98 µg/mL); solubility kinetic [4]: 44.9 µM (≈ 19.6 µg/mL); solubility kinetic [5]: 68.2 µM (≈ 29.7 µg/mL)
22 | COCCOC(=O)c1cccc(NC(=O)/C=C/Oc2ccc(C34CC5CC(CC(C5)C3)C4)cc2)c1 | > 20 µM | 1840 nM | –
23 | O=C(/C=C/Oc1ccc(C23CC4CC(CC(C4)C2)C3)cc1)Nc1cccc(C(=O)NCCCn2ccnc2)c1 | > 20 µM | 1850 nM | –
24 | CCOC(=O)c1cccc(NC(=O)/C=C/Oc2ccc(C34CC5CC(CC(C5)C3)C4)cc2)c1 | > 20 µM | 820 nM | –
25 | O=C(/C=C/Oc1ccc(C23CC4CC(CC(C4)C2)C3)cc1)Nc1cccc(C(=O)NCc2ccco2)c1 | > 20 µM | > 20000 nM | –
26 | NS(=O)(=O)c1cccc(NC(=O)/C=C/Oc2ccc(C34CC5CC(CC(C5)C3)C4)cc2)c1 | > 20 µM | 2380 nM | –

— ChEMBL document CHEMBL2176992, “Synthesis and structure-activity relationship of (E)-phenoxyacrylic amide derivatives as hypoxia-inducible factor (HIF) 1α inhibitors” (J Med Chem, 2012)
